# Laboratory results taken from article PMC9801203 (Poultry Science, 2022).
# Read-outs that look alike come from different tables or passages of the source. Marks after values point to notes of the source that are not given here.
# Columns and labels:
# [1] = humans, calculated; ref Sueck et al. (2019b); cited from earlier work
# [2] = system: human liver carcinoma cell line HepG2; settings: HepG2 cells; ref Cramer et al. (2010); cited from earlier work
# [3] = toxin levels in tissues of hatched chicks after in ovo injection; format: in vivo, Gallus gallus domesticus; settings: for Toxin level in heart / Toxin level in kidneys / Toxin level in liver / Toxin level in serum / Toxin level in yolk sac: hatched chicks, mean ± SD; for presence as potential metabolite of OTA and 2’R-OTA in isolated organs: chicks after in ovo injection of OTA or 2’R-OTA
# Method in brief: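 Eggs (30/group) punctured with a 0.5 mm needle, injected with test compound at 0.25, 0.50 or 0.75 µg/egg in 50 µL ultra-pure water, sealed; incubated 37.5–38.5°C, 50–60% RH, turned 45° every 2 h. Hatched chicks decapitated; serum and tissues (200 mg) deconjugated with β-glucuronidase/arylsulfatase overnight at 37°C, acetonitrile-based extraction, ¹³C₂₀-OTA internal standard, HPLC-MS/MS positive mode.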
# [4] = system: chicken embryo fibroblasts cell line SL-29 (ATCC CRL1590); assay: MTT cytotoxicity assay, 48 h exposure; format: cell-based, Gallus gallus
# Method in brief: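 SL-29 chicken embryo fibroblasts were grown in DMEM with 5% FBS, 5% tryptose phosphate broth, 2 mM L-glutamine and penicillin/streptomycin at 37°C and 5% CO2. Cells were exposed to a ten-point twofold dilution series for 48 h at 37°C and 5% CO2. MTT (5 mg/mL stock in PBS) was added for 4 h and removed. Formazan was dissolved in DMSO and absorbance read at 510 nm. Samples below 50% were considered toxic.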
# chicken embryos [5] = format: in vivo, Gallus gallus domesticus; settings: for effect on chick quality (in words): compared with control group; for Early dead embryos: embryos dead up to 7 d of incubation; for Late dead embryos: embryos died after 7 d of incubation; for Hatchability: hatchability of fertile eggs; for BW: hatched chicks; for BW / Chicks quality: Average score of chicks with score <100: mean ± SD; for Chicks quality: Average score of all chicks: maximum score 100, mean ± SD
# Method in brief: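 Hatching eggs in groups of 30 per repetition: one control without puncture, one punctured without injection. A 0.5 mm needle puncture delivered 0.25, 0.50 or 0.75 µg/egg in 50 µL ultrapure water (sonicated, autoclaved 108°C, 3 min); the site was sealed with plaster. Incubation at 37.5–38.5°C and 50–60% RH, turned 45° every 2 h. Candling at days 6 and 18; early deaths ≤7 d. Hatched chicks were weighed and quality-scored (maximum 100).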
# [6] = chickens; ref Galtier et al., 1981; cited from earlier work
# HeLa cells = settings: acute toxicity, ref Xiao et al., 1996; cited from earlier work
# [7] = pigs; ref Harwig et al., 1983; cited from earlier work
# IHKE cells = settings: cytotoxicity, ref Bittner et al., 2015; cited from earlier work
# chicken embryos [8] = settings: 1 µg/egg, after 9 d of incubation; ref Hassan et al. (2012a); cited from earlier work
# embryos of Danio rerio = settings: ref Haq et al., 2016; cited from earlier work
# [9] = system: serum-free cultures of embryonic brains of Tetra SL chick stage 29; settings: 8-day exposure, embryonic chick brain cultures; ref Bruinink et al. (1998); cited from earlier work
# [10] = MTT reduction, SL-29 cells, 48 h exposure
smiles,measurement,setting,value
"C[C@@H]1Cc2c(Cl)cc(C(=O)N[C@H](Cc3ccccc3)C(=O)O)c(O)c2C(=O)O1 [2’R-OTA, 2’R-ochratoxin A]",biological half-life,[1],approx. 6 mo
same,cytotoxic effect relative to OTA,[2],approx. Tenfold lower cytotoxic effect
same,Toxin level in heart,[3]; in ovo injection 0.25 µg/egg,0.00 ± 0.00a µg/kg
same,Toxin level in kidneys,[3]; in ovo injection 0.25 µg/egg,1.18 ± 0.07b µg/kg
same,Toxin level in liver,[3]; in ovo injection 0.25 µg/egg,1.11 ± 0.02b µg/kg
same,Toxin level in serum,[3]; in ovo injection 0.25 µg/egg,0.38 ± 0.00 µg·days/kg
same,Toxin level in yolk sac,[3]; in ovo injection 0.25 µg/egg,4.65 ± 0.04b µg/kg
same,Toxin level in heart,[3]; in ovo injection 0.50 µg/egg,0.32 ± 0.02c µg/kg
same,Toxin level in kidneys,[3]; in ovo injection 0.50 µg/egg,1.59 ± 0.07c µg/kg
same,Toxin level in liver,[3]; in ovo injection 0.50 µg/egg,2.81 ± 0.16c µg/kg
same,Toxin level in serum,[3]; in ovo injection 0.50 µg/egg,0.30 ± 0.00c µg/kg
same,Toxin level in yolk sac,[3]; in ovo injection 0.50 µg/egg,7.52 ± 0.26 µg·days/kg
same,Toxin level in heart,[3]; in ovo injection 0.75 µg/egg,0.87 ± 0.02e µg/kg
same,Toxin level in kidneys,[3]; in ovo injection 0.75 µg/egg,5.19 ± 0.14f µg/kg
same,Toxin level in liver,[3]; in ovo injection 0.75 µg/egg,12.68 ± 0.10f µg/kg
same,Toxin level in serum,[3]; in ovo injection 0.75 µg/egg,1.87 ± 0.02f µg/kg
same,Toxin level in yolk sac,[3]; in ovo injection 0.75 µg/egg,19.83 ± 0.63g µg/kg
same,IC50,[4]; [10],6.54 µM
same,effect on chick quality (in words),chicken embryos [5],did not reduce chick quality
same,Chicks quality: Chicks with score 100,chicken embryos [5]; in ovo injection 0.25 µg/egg,96.6%^c
same,Early dead embryos,chicken embryos [5]; in ovo injection 0.25 µg/egg,14.4%^bc
same,Late dead embryos,chicken embryos [5]; in ovo injection 0.25 µg/egg,6.6%^b
same,Hatchability,chicken embryos [5]; in ovo injection 0.25 µg/egg,61.1%^b
same,BW,chicken embryos [5]; in ovo injection 0.25 µg/egg,41.83 ± 2.54^a g
same,Chicks quality: Average score of all chicks,chicken embryos [5]; in ovo injection 0.25 µg/egg,98.97 ± 5.57^b
same,Chicks quality: Average score of chicks with score <100,chicken embryos [5]; in ovo injection 0.25 µg/egg,80.00 ± 0.00^a
same,Chicks quality: Chicks with score 100,chicken embryos [5]; in ovo injection 0.50 µg/egg,68.6%^ab
same,Early dead embryos,chicken embryos [5]; in ovo injection 0.50 µg/egg,15.5%^bc
same,Late dead embryos,chicken embryos [5]; in ovo injection 0.50 µg/egg,4.4%^b
same,Hatchability,chicken embryos [5]; in ovo injection 0.50 µg/egg,58.9%^b
same,BW,chicken embryos [5]; in ovo injection 0.50 µg/egg,41.59 ± 2.91^a g
same,Chicks quality: Average score of all chicks,chicken embryos [5]; in ovo injection 0.50 µg/egg,96.03 ± 8.37^ab
same,Chicks quality: Average score of chicks with score <100,chicken embryos [5]; in ovo injection 0.50 µg/egg,87.36 ± 10.85^a
same,Chicks quality: Chicks with score 100,chicken embryos [5]; in ovo injection 0.75 µg/egg,70.8%^b
same,Early dead embryos,chicken embryos [5]; in ovo injection 0.75 µg/egg,21.1%^c
same,Late dead embryos,chicken embryos [5]; in ovo injection 0.75 µg/egg,11.1%^c
same,Hatchability,chicken embryos [5]; in ovo injection 0.75 µg/egg,46.7%^b
same,BW,chicken embryos [5]; in ovo injection 0.75 µg/egg,42.43 ± 2.90^a g
same,Chicks quality: Average score of all chicks,chicken embryos [5]; in ovo injection 0.75 µg/egg,94.08 ± 14.62^ab
same,Chicks quality: Average score of chicks with score <100,chicken embryos [5]; in ovo injection 0.75 µg/egg,79.71 ± 21.88^ab
"C[C@@H]1Cc2c(Cl)cc(C(=O)N[C@@H](Cc3ccccc3)C(=O)O)c(O)c2C(=O)O1 [OTA, ochratoxin A]",biological half-life,[1],1 mo
same,half-life,[6],4.1 h
same,IC50,HeLa cells,5 µM
same,order of organs in which the toxin accumulated,[7],kidneys > liver > muscle tissue and fat
same,IC50,IHKE cells,0.5 µM
same,Toxin level in heart,[3]; in ovo injection 0.25 µg/egg,0.00 ± 0.00a µg/kg
same,Toxin level in kidneys,[3]; in ovo injection 0.25 µg/egg,2.70 ± 0.07 µg·days/kg
same,Toxin level in liver,[3]; in ovo injection 0.25 µg/egg,4.37 ± 0.04 µg·days/kg
same,Toxin level in serum,[3]; in ovo injection 0.25 µg/egg,0.22 ± 0.00b µg/kg
same,Toxin level in yolk sac,[3]; in ovo injection 0.25 µg/egg,7.04 ± 0.08c µg/kg
same,Toxin level in heart,[3]; in ovo injection 0.50 µg/egg,0.25 ± 0.01b µg/kg
same,Toxin level in kidneys,[3]; in ovo injection 0.50 µg/egg,4.56 ± 0.21e µg/kg
same,Toxin level in liver,[3]; in ovo injection 0.50 µg/egg,7.12 ± 0.19e µg/kg
same,Toxin level in serum,[3]; in ovo injection 0.50 µg/egg,0.31 ± 0.00c µg/kg
same,Toxin level in yolk sac,[3]; in ovo injection 0.50 µg/egg,10.43 ± 0.21e µg/kg
same,Toxin level in heart,[3]; in ovo injection 0.75 µg/egg,0.59 ± 0.01 µg·days/kg
same,Toxin level in kidneys,[3]; in ovo injection 0.75 µg/egg,11.83 ± 0.35g µg/kg
same,Toxin level in liver,[3]; in ovo injection 0.75 µg/egg,16.02 ± 0.28g µg/kg
same,Toxin level in serum,[3]; in ovo injection 0.75 µg/egg,0.61 ± 0.01e µg/kg
same,Toxin level in yolk sac,[3]; in ovo injection 0.75 µg/egg,12.40 ± 0.31f µg/kg
same,IC50,"[4]; Gallus gallus, Fibroblast, 48 h",0.24 µM
same,effect on chick quality (in words),chicken embryos [5],considerably reduced the number of chicks with a score of 100
same,Chicks quality: Chicks with score 100,chicken embryos [5]; in ovo injection 0.25 µg/egg,82.7%^bc
same,Early dead embryos,chicken embryos [5]; in ovo injection 0.25 µg/egg,12.2%^b
same,Late dead embryos,chicken embryos [5]; in ovo injection 0.25 µg/egg,4.4%^b
same,Hatchability,chicken embryos [5]; in ovo injection 0.25 µg/egg,58.9%^b
same,BW,chicken embryos [5]; in ovo injection 0.25 µg/egg,41.53 ± 3.06^a g
same,Chicks quality: Average score of all chicks,chicken embryos [5]; in ovo injection 0.25 µg/egg,97.02 ± 9.51^b
same,Chicks quality: Average score of chicks with score <100,chicken embryos [5]; in ovo injection 0.25 µg/egg,82.78 ± 17.33^a
same,Early dead embryos,chicken embryos [5]; in ovo injection 0.50 µg/egg,12.2%^b
same,Late dead embryos,chicken embryos [5]; in ovo injection 0.50 µg/egg,8.9%^b
same,Hatchability,chicken embryos [5]; in ovo injection 0.50 µg/egg,50.0%^ab
same,BW,chicken embryos [5]; in ovo injection 0.50 µg/egg,41.59 ± 3.12^a g
same,Chicks quality: Average score of all chicks,chicken embryos [5]; in ovo injection 0.50 µg/egg,98.77 ± 4.52^b
same,Chicks quality: Average score of chicks with score <100,chicken embryos [5]; in ovo injection 0.50 µg/egg,88.00 ± 9.27^a
same,Chicks quality: Chicks with score 100,chicken embryos [5]; in ovo injection 0.75 µg/egg,63.3%^a
same,Early dead embryos,chicken embryos [5]; in ovo injection 0.75 µg/egg,31.1%^d
same,Late dead embryos,chicken embryos [5]; in ovo injection 0.75 µg/egg,4.4%^b
same,Hatchability,chicken embryos [5]; in ovo injection 0.75 µg/egg,35.6%^a
same,BW,chicken embryos [5]; in ovo injection 0.75 µg/egg,41.42 ± 3.71^a g
same,Chicks quality: Average score of all chicks,chicken embryos [5]; in ovo injection 0.75 µg/egg,91.03 ± 19.55^a
same,Chicks quality: Average score of chicks with score <100,chicken embryos [5]; in ovo injection 0.75 µg/egg,75.55 ± 26.30^b
same,embryo defect: beak hypoplasia,chicken embryos [8],45%
same,embryo defect: beak retrognathism,chicken embryos [8],12%
same,embryo defect: cleft spine,chicken embryos [8],10%
same,embryo defect: exencephaly,chicken embryos [8],4%
same,embryo defect: microphthalmia,chicken embryos [8],35%
same,embryo defect: no eye development,chicken embryos [8],49%
same,embryo defect: nonunited abdominal integuments,chicken embryos [8],8%
same,embryo defect: reduced body weight,chicken embryos [8],15%
same,teratogenicity and mortality (in words),embryos of Danio rerio,high OTA teratogenicity
"C[C@@H]1Cc2ccc(C(=O)N[C@@H](Cc3ccccc3)C(=O)O)c(O)c2C(=O)O1 [OTB, ochratoxin B]",presence as potential metabolite of OTA and 2’R-OTA in isolated organs,[3],not found in any of the organs tested above the LOD
same,IC50,[4]; [10],7.96 µM
"C[C@@H]1Cc2c(Cl)cc(C(=O)O)c(O)c2C(=O)O1 [OTα, α-ochratoxin]",IC50,HeLa cells,560 µM
same,neurotoxic effects not observed up to (concentration),[9],≥ 15 µM
same,nontoxic up to (concentration),IHKE cells,≥ 50 µM
same,presence as potential metabolite of OTA and 2’R-OTA in isolated organs,[3],not found in any of the organs tested above the LOD
same,IC50,[4]; [10],5.26 µM
same,teratogenicity and mortality (in words),embryos of Danio rerio,negligible teratogenicity and mortality
